From PubChem BioAssay AID2656 (Broad Institute, 2010) come the findings set out here.

The source made the active and inactive calls.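 The calls were made as follows: active = mean inhibition of serotonin release over both replicates above 50%; inactive = mean inhibition at or below 50%.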

In general, inhibition refers to the drop in the measured response relative to a control, in per cent.

In the test the test system is Human washed platelets, SFLLRN-induced 14C-serotonin release. Briefly: inhibition of SFLLRN-induced dense granule secretion, late-stage follow-up, mechanism study for platelet granule secretion inhibitor project, cell-based, 14C-serotonin release, radioactive (AID 2656). Particulars: at 10 µM; active compounds read high. In short, it runs like this: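 Test system: 14C-serotonin-labelled washed platelets | Quantity: 2x10^8 platelets per mL after resuspension | Medium: HEPES-Tyrodes buffer | Dosing: Single compound dose of 10 µM | Times: Compound pre-incubation 15 min, SFLLRN stimulation 15 min | Technique: beta scintillation counting of supernatant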
In the case of `CCOc1ccc2nc(NCCO)[nH]c2c1`, the inhibition is 9.75% (inactive).

Turning to `COc1cc2c(cc1OC)-c1cc(Nc3ccccc3C)nc(=O)n1CC2`, the inhibition was 94.8%.

For `CC(=O)Oc1ccc(-c2nc(-c3cccnc3)no2)cc1`, the inhibition is -5.2% (inactive).

As to `O=C(Oc1ccc(Cl)cc1)c1ccc(COC(=O)c2cnccn2)cc1`, the inhibition was 0.5% (inactive).

As to `COC(=O)c1ccccc1NC(=O)Nc1ccc2c(c1)OCO2`, the inhibition was 15.4% (inactive).

As to `COc1ccc(C(=O)Nc2ccc(N3CCOCC3)cc2)cc1OC`, the inhibition is 9.3% (inactive).

With `COC(=O)c1nn(-c2ccc3c(c2)CCN3C(C)=O)cc1O`, the inhibition was 12.8% (inactive).
